Experimental data reported in ChEMBL document CHEMBL3244143, “Synthesis and gastric antisecretory properties of an 8-aza-and a 10-oxa-8,12-secoprostaglandin” (1978).

Key:
Rattus norvegicus [1] = assay: Antisecretory activity in rat assessed as decrease in volume of gastric secretion at 1.5 mg/kg, sc immediately after surgery and again 2 hrs later measured after 4 hrs of pyloric ligation; format: functional, Stomach; design: scale not given: the % may be the effect or the level left; settings: route subcutaneous
Summary of the method: (§1)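 Pylorus-ligated rats under ether anesthesia via midline incision; 1.5 mg/kg sc given immediately after surgery and again 2.0 h later (total 3 mg/kg), diluted in phosphate buffer pH 7.4, 1 mL/kg. Six rats per compound plus vehicle control group. Killed 4 h after ligation; gastric volume measured, contents centrifuged 5000 rpm 10 min, supernatant titrated with 0.1 N NaOH to pH 7.0 (mequiv); % change vs control.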

Rattus norvegicus [2] = assay: Antisecretory activity in rat assessed as decrease in total acid at 1.5 mg/kg, sc immediately after surgery and again 2 hrs later measured after 4 hrs of pyloric ligation; format: functional; design: scale not given: the % may be the effect or the level left; settings: route subcutaneous; summary of the method: as §1

SMILES | Activity (Rattus norvegicus [1]) [%] | Activity (Rattus norvegicus [2]) [%]
CCCCCC(O)/C=C/CCOC(=O)CCCCCCCC(=O)OC (stereo not given) | 25 | 34
CCCCCC(O)/C=C/CCCC(=O)N(C)CCCCCCC(=O)OC (stereo not given) | 21 | 32
CCCCCC(O)/C=C/CCCC(=O)N(C)CCCCCCC(=O)O (stereo not given) | 25 | 25
CCCCC[C@H](O)/C=C/[C@H]1[C@H](O)CC(=O)[C@@H]1CCCCCCC(=O)O [ALPROSTADIL] | 74 | 96
CCCCC[C@H](O)/C=C/[C@@H]1[C@@H](C/C=C\CCCC(=O)O)[C@@H](O)C[C@H]1O [DINOPROST] | 37 | 42
